DYRK1A inh = blocks rat Dyrk1A kinase activity; 0.43% of 310,000 active; inhibition, % at 12.5 µM; AID 504441; Q63470; ADP-Glo luminescence, NFATc1 peptide
CDK5 p35 inh = CDK5/p35 (human) kinase inhibition | 0.01% of 330,000 active | Q00535+Q15078 | inhibition, % at 10 µM | Recombinant CDK5/p35, ADP-Glo luminescence, 60 min;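 active = highest replicate inhibition of at least 50% and at least 75% of replicates reaching 50%; inconclusive = only one of the two criteria met; inactive = both criteria failed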
Target sequence (Q00535 whole entry, looked up): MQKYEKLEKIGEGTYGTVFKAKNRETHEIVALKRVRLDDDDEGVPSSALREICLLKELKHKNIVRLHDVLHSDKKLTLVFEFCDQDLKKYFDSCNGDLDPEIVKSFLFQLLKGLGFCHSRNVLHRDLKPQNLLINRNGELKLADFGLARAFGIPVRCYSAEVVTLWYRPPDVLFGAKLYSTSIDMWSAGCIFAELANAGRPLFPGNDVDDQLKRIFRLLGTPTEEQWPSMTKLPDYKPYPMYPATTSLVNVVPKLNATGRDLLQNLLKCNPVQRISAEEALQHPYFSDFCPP
Target sequence (Q15078 whole entry, looked up): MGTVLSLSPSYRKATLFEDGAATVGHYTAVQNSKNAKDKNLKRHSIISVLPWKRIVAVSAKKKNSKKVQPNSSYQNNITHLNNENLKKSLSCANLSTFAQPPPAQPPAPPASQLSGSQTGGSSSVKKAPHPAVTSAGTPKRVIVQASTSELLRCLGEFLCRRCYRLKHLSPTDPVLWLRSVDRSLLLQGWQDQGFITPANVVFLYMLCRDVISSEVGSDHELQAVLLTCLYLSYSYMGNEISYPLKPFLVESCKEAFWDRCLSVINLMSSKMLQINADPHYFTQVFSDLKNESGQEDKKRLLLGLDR
SR-BI DiI inh = blocks mouse SR-BI lipid uptake from DiI-HDL; inhibition, % at 12.5 µM; ldlA[mSR-BI] CHO cells, DiI-HDL uptake fluorescence, 3 h; 0.96% of 320,000 active; Q61009;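 active = mean replicate inhibition of at least 70% and a set share of replicates each scoring 70 or more; inconclusive = meets just one of the two criteria; inactive = fails both criteria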
NSD2 HMT inh = blocks human histone methyltransferase NSD2; O96028; NSD2 peptide methylation, AlphaScreen, 120 min; inhibition, % at 12.5 µM; 0.54% of 310,000 active
dFosB act-1 = mouse delta FosB homodimer activation | P13346 | purified delta FosB, TAMRA-CDK5 oligo fluorescence polarization; percent of positive-control signal above neutral wells | activation, % at 25 µM | 0.99% of 340,000 active;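 active = mean activation above about 17%, with every replicate also reaching it, limit read from the data, passing the limit was not always enough; inconclusive = only one of the two conditions met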
SR-BI DiI-HDL act = SR-BI HDL lipid transfer activation | AID 504775 | activation, % at 12.5 µM | CHO ldlA[mSR-BI] cells, DiI-HDL uptake fluorescence, 3 h; 100 = double the neutral-control signal | 0.096% of 320,000 active;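 active = mean replicate activation of at least 60% and every replicate at or above 60%; inconclusive = mean or all-replicate condition met, but not both; inactive = mean below 60% and not all replicates reaching 60%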
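Test system: SR-BI-overexpressing, LDLR-lacking CHO cells; Medium: Ham's F12 with 0.5% BSA, HEPES 25 mM, pH 7.4; Schedule: 3 h, 37 °C; Technique: bottom-read fluorescence, 550/595 nm.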
dFosB act-2 = activators of mouse delta FosB homodimer DNA binding; shares compounds with dFosB act-1; purified delta FosB, TAMRA-CDK5 oligo fluorescence polarization; normalised: neutral wells 0, positive control 100; activation, % at 24.9 µM; 2,400 tested, under 10 active; AID 588690;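 active = highest replicate activation at or above 34% and every replicate reaching that threshold; inconclusive = meets only one of the two criteria; inactive = meets neither criterion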;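 note: higher polarization means more probe DNA bound by delta FosB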
Each line names hits and unclear results; the compound was inactive in the other large screens (follow-up assays come after a bar, where shown). This is a sample that favours compounds with a hit; in the whole collection about 2.5% have one here. Cut-off read from the data, not from the text of the source, unless noted: active = inhibition above about 50%; inactive = the rest.

CN(C(=O)COC(=O)COc1ccc2c(c1)CCC2)c1c(N)n(Cc2ccccc2)c(=O)[nH]c1=O	none (no result: NSD2 HMT inh)
CCOCc1nnc(NC(=O)c2c(-c3ccccc3)noc2C)s1	none
Clc1ccc2oc(-c3ccccc3)cc(=NCCCN3CCOCC3)c2c1	none
CN(CC(=O)Nc1ccc(Cl)c(C(F)(F)F)c1)C(=O)c1cc(-c2ccncc2)nc2ccccc12	dFosB act-1 66 | dFosB act-2 inactive
O=C(Nc1ccon1)c1sc2cc(Cl)ccc2c1Cl	dFosB act-1 40.9 | dFosB act-2 inactive
CCOC(=O)N1CCN(C(=O)c2nn(C)c3c2CSc2ccccc2-3)CC1	SR-BI DiI-HDL act inconclusive (no result: NSD2 HMT inh)
COc1ccccc1NS(=O)(=O)c1ccc(C(=O)Nc2ncccc2O)cc1	none
CCC(CC)C(=O)Nc1cccc(S(=O)(=O)c2cccc(NC(=O)C(CC)CC)c2)c1	dFosB act-1 17 | dFosB act-2 inactive
O=C1Nc2c(Br)cc(Br)c3cccc1c23	dFosB act-1 90 | dFosB act-2 inactive
CN(CC(=O)Nc1ccccc1C(F)(F)F)C(=O)c1ccc(N2C(=O)CCC2=O)cc1	none
CC(C)C(=O)N1CCC1(C)C(=O)NS(=O)(=O)c1cccs1 (stereo unspecified)	none (no result: DYRK1A inh, CDK5 p35 inh, SR-BI DiI inh, dFosB act-1, SR-BI DiI-HDL act)
COc1ccccc1C(=O)NC1CCCCN(C)C1=O (stereo unspecified)	none (no result: DYRK1A inh, CDK5 p35 inh, SR-BI DiI inh, dFosB act-1, SR-BI DiI-HDL act)
Cc1ccc(COc2ccsc2C(=O)NNC(N)=S)cc1	dFosB act-1 28 | dFosB act-2 inactive
O=C(COc1coc(CN2CCCc3ccccc32)cc1=O)Nc1ccc([N+](=O)[O-])cc1	dFosB act-1 27.8 | dFosB act-2 inactive
Cc1csc(NC(=O)c2cc3c(s2)-c2ccccc2OC3)n1	dFosB act-1 34.9 (no result: NSD2 HMT inh) | dFosB act-2 inactive
O=C(O)CSc1c(Cl)c(=O)oc2ccc(Cl)cc12	none (no result: DYRK1A inh, CDK5 p35 inh, SR-BI DiI inh, dFosB act-1, SR-BI DiI-HDL act)
Cc1cccc(C)c1NC(=O)COC(=O)c1cc(=O)[nH]c2ccccc12	dFosB act-1 42 (no result: DYRK1A inh) | dFosB act-2 inactive
Cc1cc(=O)[nH]c(N/N=C/c2c(C)nn(-c3ccc(F)cc3)c2Cl)n1	dFosB act-1 45.8 (no result: DYRK1A inh) | dFosB act-2 inactive
O=C(c1ccc(Cn2c(=S)[nH]c3ccc(Br)cc3c2=O)cc1)N1CCN(C2CCCCC2)CC1	dFosB act-1 31.0 | dFosB act-2 inactive
CCOc1cc2[nH]c(=S)n(Cc3ccc(C(=O)NCCCN(CC)CC)cc3)c(=O)c2cc1OCC	dFosB act-1 29.7 | dFosB act-2 inactive
O=C(c1ccc(Cl)cc1)c1cnc(-c2ccccc2)s1	none
O=C(CSc1nc2ccccc2nc1N1CCCCC1)N1CCN(S(=O)(=O)c2ccccc2)CC1	none (no result: DYRK1A inh, CDK5 p35 inh, SR-BI DiI inh, dFosB act-1, SR-BI DiI-HDL act)
Cc1ccc(S(=O)(=O)N2CCC(C(=O)N[C@@H](C)C(=O)NC3CCCCC3)CC2)cc1	dFosB act-1 39.1 | dFosB act-2 inactive
O=C(NCC1CCCO1)c1ccc2c(=O)n(Cc3cccc(Br)c3)c(=S)[nH]c2c1 (stereo unspecified)	dFosB act-1 44.4 | dFosB act-2 inactive
CC(=O)c1sc(NC(=O)CCS(=O)(=O)c2ccc(Cl)cc2)nc1C	dFosB act-1 20.7 | dFosB act-2 inactive
COc1ccc(OC)c(NC(=O)Nc2cccc3ccccc23)c1	none
CC(=O)NC(CC(=O)OCC(=O)c1cc(C)ccc1C)c1ccccc1 (stereo unspecified)	none
CCc1ccc(OCC(=O)NNC(=O)Cc2c(F)cccc2Cl)cc1	dFosB act-1 28.6 (no result: DYRK1A inh) | dFosB act-2 inactive
COc1ccccc1C(=O)Nc1nc2cc3c(cc2s1)OCO3	none (no result: SR-BI DiI inh, SR-BI DiI-HDL act)
Cc1cccc(C)c1NC(=O)COC(=O)c1ccc(N2CCCC2)c([N+](=O)[O-])c1	dFosB act-1 51 | dFosB act-2 inactive
CCOc1ccc(C2C(C(=O)OC)=CN(C(C)c3ccccc3)C=C2C(=O)OC)cc1 (stereo unspecified)	none
